Values after ≈ are worked out from the molar mass of the structure shown.
Columns and labels:
Candida albicans = assay: Antifungal activity against Candida albicans after 48 hrs by broth microdilution method; type: functional
Outline: (§1)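 NCCLS broth microdilution in MOPS-buffered RPMI 1640, 96-well plates. Inoculum 1-5 × 10^3 cells/mL, moist chamber, 35 °C. Absorbance at 492 nm read at 48 h (C. albicans, C. parapsilosis), 72 h (C. neoformans, S. schenckii, A. fumigatus) or 96 h (T. mentagrophytes). MIC defined as 90% growth inhibition versus growth control.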

Cryptococcus neoformans = assay: Antifungal activity against Cryptococcus neoformans after 72 hrs by broth microdilution method; type: functional; outline: as §1
Aspergillus fumigatus = assay: Antifungal activity against Aspergillus fumigatus after 72 hrs by broth microdilution method; type: functional; outline: as §1
Escherichia coli = assay: Antibacterial activity against Escherichia coli ATCC 9637 after 24 hrs by broth microdilution method; type: functional
Outline: (§2)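 NCCLS broth microdilution in Mueller-Hinton broth, 96-well plates. Initial inoculum 1-5 × 10^3 cells/mL. Incubated in a moist chamber at 35 °C for 24 h, then absorbance read at 492 nm. MIC taken as the concentration giving 90% growth inhibition relative to the growth control.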

Candida parapsilosis = assay: Antifungal activity against Candida parapsilosis ATCC 22019 after 48 hrs by broth microdilution method; type: functional; conditions: Lodderomyces parapsilosis, ATCC 22019, 48 h; outline: as §1
Pseudomonas aeruginosa = assay: Antibacterial activity against Pseudomonas aeruginosa ATCC BAA-427 after 24 hrs by broth microdilution method; type: functional; outline: as §2
[1] = system: Trichophyton mentagrophytes; assay: Antifungal activity against Trichophyton mentagrophytes after 96 hrs by broth microdilution method; type: functional; outline: as §1
Klebsiella pneumoniae = assay: Antibacterial activity against Klebsiella pneumoniae ATCC 27736 after 24 hrs by broth microdilution method; type: functional; outline: as §2
Sporothrix schenckii = assay: Antifungal activity against Sporothrix schenckii after 72 hrs by broth microdilution method; type: functional; outline: as §1
Staphylococcus aureus = assay: Antibacterial activity against Staphylococcus aureus ATCC 25923 after 24 hrs by broth microdilution method; type: functional; outline: as §2
L929 [2] = assay: Cytotoxicity against mouse L929 cells assessed as morphological changes at 6.25 to 50 ug/ml using Giemsa staining by phase contrast microscopy analysis; type: cell-based
Outline: (§3)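 L929 fibroblasts in serum-free RPMI exposed to compound for 24 h. Wells fixed, Giemsa-stained 30 min at 37 °C, washed with PBS, air-dried. Morphology inspected by phase contrast microscopy against untreated control wells.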

[3] = Cytotoxicity against mouse L929 cells assessed as cell viability at 6.25 to 50 ug/ml after 24 hrs by MTT assay; type: cell-based; conditions: read-out: Activity
L929 [4] = assay: Cytotoxicity against mouse L929 cells assessed as morphological changes at 0.39 to 1.56 ug/ml using Giemsa staining by phase contrast microscopy analysis; type: cell-based; outline: as §3

Molecule | MIC (Candida albicans) [µg/mL] | MIC (Cryptococcus neoformans) [µg/mL] | MIC (Aspergillus fumigatus) [µg/mL] | MIC (Escherichia coli; ATCC 9637, 24 h) [µg/mL] | MIC (Candida parapsilosis) [µg/mL] | MIC (Pseudomonas aeruginosa; ATCC BAA-427, 24 h) [µg/mL] | MIC [1] [µg/mL] | MIC (Klebsiella pneumoniae; ATCC 27736, 24 h) [µg/mL] | MIC (Sporothrix schenckii) [µg/mL] | MIC (Staphylococcus aureus; ATCC 25923, 24 h) [µg/mL] | MIC (Escherichia coli) [µg/mL] | MIC (Pseudomonas aeruginosa) [µg/mL] | MIC (Klebsiella pneumoniae) [µg/mL] | MIC (Staphylococcus aureus) [µg/mL] | Activity (L929 [2]) | viability at 24 h [3] [%] | Activity (L929 [4])
O=C1C=C(Sc2ccccc2)C(=O)C=C1Sc1ccccc1 | 25 (≈ 77.1 µM) | 25 (≈ 77.1 µM) | > 50 | > 50 | 50 (≈ 154 µM) | > 50 | 50 (≈ 154 µM) | > 50 | 50 (≈ 154 µM) | > 50 | – | – | – | – | – | – | –
CCOC(=O)CSC1=C(SCC(=O)OCC)C(=O)C(SCC(=O)OCC)=C(SCC(=O)OCC)C1=O | 25 (≈ 43 µM) | 50 (≈ 86.1 µM) | > 50 | > 50 | 25 (≈ 43 µM) | > 50 | 50 (≈ 86.1 µM) | > 50 | > 50 | 50 (≈ 86.1 µM) | – | – | – | – | – | – | –
GENTAMICIN | – | – | – | – | – | – | – | – | – | – | 1.56 | 0.39 | 1.56 | 1.56 | – | – | –
O=C1C(Cl)=C(Sc2ccccc2)C(=O)C(Cl)=C1Sc1ccccc1 | 25 (≈ 63.6 µM) | 25 (≈ 63.6 µM) | > 50 | > 50 | 25 (≈ 63.6 µM) | > 50 | 50 (≈ 127 µM) | > 50 | 50 (≈ 127 µM) | 50 (≈ 127 µM) | – | – | – | – | – | – | –
Cc1ccc(SC2=C(Sc3ccc(C)cc3)C(=O)C(Sc3ccc(C)cc3)=C(Sc3ccc(C)cc3)C2=O)cc1 | 25 (≈ 41.9 µM) | > 50 | > 50 | > 50 | 25 (≈ 41.9 µM) | > 50 | > 50 | > 50 | 50 (≈ 83.8 µM) | > 50 | – | – | – | – | – | – | –
O=C1C(Cl)=C(N2CCOCC2)C(=O)C(Cl)=C1N1CCOCC1 | 12.5 (≈ 36 µM) | 12.5 (≈ 36 µM) | > 50 | > 50 | 12.5 (≈ 36 µM) | > 50 | 6.25 (≈ 18 µM) | > 50 | 12.5 (≈ 36 µM) | 25 (≈ 72 µM) | – | – | – | – | – | – | –
O=C1C(Cl)=C(Sc2cccc3ccccc23)C(=O)C(Cl)=C1Sc1cccc2ccccc12 | 25 (≈ 50.7 µM) | 25 (≈ 50.7 µM) | > 50 | > 50 | 12.5 (≈ 25.3 µM) | > 50 | 50 (≈ 101 µM) | > 50 | 50 (≈ 101 µM) | 25 (≈ 50.7 µM) | – | – | – | – | – | – | –
Clc1ccccc1C(c1ccccc1)(c1ccccc1)n1ccnc1 [CLOTRIMAZOLE] | 0.25 (≈ 0.725 µM) | 0.25 (≈ 0.725 µM) | 8 (≈ 23.2 µM) | – | 1 (≈ 2.9 µM) | – | 2 (≈ 5.8 µM) | – | 4 (≈ 11.6 µM) | – | – | – | – | – | – | – | –
O=C1C(Cl)=C(N2CCCCC2)C(=O)C(Cl)=C1N1CCCCC1 | 25 (≈ 72.8 µM) | 25 (≈ 72.8 µM) | > 50 | > 50 | 25 (≈ 72.8 µM) | > 50 | 12.5 (≈ 36.4 µM) | > 50 | 25 (≈ 72.8 µM) | > 50 | – | – | – | – | – | – | –
O=C1C(O)=C(Sc2ccccc2)C(=O)C(Sc2ccccc2)=C1Sc1ccccc1 | 12.5 (≈ 27.9 µM) | 12.5 (≈ 27.9 µM) | > 50 | > 50 | 12.5 (≈ 27.9 µM) | > 50 | 50 (≈ 111 µM) | > 50 | 50 (≈ 111 µM) | > 50 | – | – | – | – | – | – | –
CN1CCN(C2=C(Cl)C(=O)C(N3CCN(C)CC3)=C(Cl)C2=O)CC1 | 6.25 (≈ 16.7 µM) | 1.56 (≈ 4.18 µM) | 12.5 (≈ 33.5 µM) | 6.25 (≈ 16.7 µM) | 6.25 (≈ 16.7 µM) | > 50 | 0.78 (≈ 2.09 µM) | 6.25 (≈ 16.7 µM) | 1.56 (≈ 4.18 µM) | 6.25 (≈ 16.7 µM) | – | – | – | – | Toxic | > 90 | Non-toxic
